Data as given in ChEMBL document CHEMBL1156937, “3'-[4-Aryl-(1,2,3-triazol-1-yl)]-3'-deoxythymidine analogues as potent and selective inhibitors of human mitochondrial thymidine kinase” (J Med Chem, 2010).

Legend:
[1] = target: T1, Thymidine kinase 2, mitochondrial (Homo sapiens, UniProt O00142); assay: Uncompetitive inhibition of human recombinant mitochondrial thymidine kinase 2 using thymidine as substrate by Lineweaver-Burke plotting; settings: in the assay text read “using ATP as substrate” for “using thymidine as substrate”
T1 sequence (O00142 whole entry): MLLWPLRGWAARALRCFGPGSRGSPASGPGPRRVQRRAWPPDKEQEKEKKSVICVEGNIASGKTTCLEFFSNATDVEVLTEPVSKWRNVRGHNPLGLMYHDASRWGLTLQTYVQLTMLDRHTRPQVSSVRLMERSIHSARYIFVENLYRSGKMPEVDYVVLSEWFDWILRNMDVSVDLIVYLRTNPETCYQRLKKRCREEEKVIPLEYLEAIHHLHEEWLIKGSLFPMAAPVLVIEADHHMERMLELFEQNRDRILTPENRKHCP
Method in brief: (§1)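 Purified recombinant TK-2 in the same radiometric filter-binding assay. For dThd-varied kinetics, dThd was 0.4–5 μM with ATP saturating at 2.5 mM. For ATP-varied kinetics, ATP was 5–100 μM with dThd saturating at 20 μM. Km, Ki and inhibition mode were derived from Lineweaver-Burk plots.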

[2] = target: T2, Thymidine kinase, cytosolic (Homo sapiens, UniProt P04183); assay: Inhibition of human recombinant cytosolic thymidine kinase 1 assessed as inhibition of [methyl-3H]dThd phosphorylation after 30 mins by scintillation counting
T2 sequence (P04183 whole entry): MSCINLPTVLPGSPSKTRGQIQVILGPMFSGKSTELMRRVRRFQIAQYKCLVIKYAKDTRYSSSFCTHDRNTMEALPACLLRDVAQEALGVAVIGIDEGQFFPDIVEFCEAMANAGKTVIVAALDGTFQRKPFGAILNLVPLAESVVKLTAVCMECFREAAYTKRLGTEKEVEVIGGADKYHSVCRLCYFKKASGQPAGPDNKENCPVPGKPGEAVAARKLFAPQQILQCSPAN
Method in brief: (§2)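 Recombinant enzyme in 50 mM Tris/HCl pH 8.0, 2.5 mM MgCl2, 10 mM DTT, 0.5 mM CHAPS, 3 mg/mL BSA, 2.5 mM ATP and 1 μM [methyl-3H]dThd. Inhibitor at 5-fold dilutions; 37 °C for 30 min, within the linear range. Reaction spotted on DE-81 filter disks, which were washed in 1 mM ammonium formate, water and ethanol. Radioactivity counted by scintillation. IC50 is the concentration halving dThd phosphorylation.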

Deoxynucleoside kinase = target: T3, Deoxynucleoside kinase (Drosophila melanogaster, UniProt Q9XZT6); assay: Inhibition of Drosophila melanogaster multifunctional deoxynucleoside kinase assessed as inhibition of [methyl-3H]dThd phosphorylation after 30 mins by scintillation counting; method in brief: as §2
T3 sequence (Q9XZT6 whole entry): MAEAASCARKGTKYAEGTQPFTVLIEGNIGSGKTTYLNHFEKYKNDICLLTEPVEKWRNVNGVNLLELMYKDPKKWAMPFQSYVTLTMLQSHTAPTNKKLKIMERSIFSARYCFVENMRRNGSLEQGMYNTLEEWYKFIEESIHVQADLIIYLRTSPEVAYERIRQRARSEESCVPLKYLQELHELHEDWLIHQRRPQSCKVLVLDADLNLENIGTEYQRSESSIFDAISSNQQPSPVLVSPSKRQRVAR

[3] = target: T1, Thymidine kinase 2, mitochondrial; assay: Competitive inhibition of human recombinant mitochondrial thymidine kinase 2 using ATP as substrate by Lineweaver-Burke plotting; settings: in the assay text read “using thymidine as substrate” for “using ATP as substrate”; method in brief: as §1
[4] = Inhibition of Varicella zoster virus thymidine kinase assessed as inhibition of [methyl-3H]dThd phosphorylation after 30 mins by scintillation counting; parameters: species or system Human alphaherpesvirus 3; method in brief: as §2
Homo sapiens = organism: Homo sapiens; assay: Selectivity ratio of IC50 for human recombinant cytosolic thymidine kinase 1 to IC50 for human recombinant mitochondrial thymidine kinase 2
Thymidine kinase = target: T4, Thymidine kinase (Human alphaherpesvirus 1, UniProt Q9QNF7); assay: Inhibition of HSV1 thymidine kinase assessed as inhibition of [methyl-3H]dThd phosphorylation after 30 mins by scintillation counting; method in brief: as §2
T4 sequence (Q9QNF7 whole entry): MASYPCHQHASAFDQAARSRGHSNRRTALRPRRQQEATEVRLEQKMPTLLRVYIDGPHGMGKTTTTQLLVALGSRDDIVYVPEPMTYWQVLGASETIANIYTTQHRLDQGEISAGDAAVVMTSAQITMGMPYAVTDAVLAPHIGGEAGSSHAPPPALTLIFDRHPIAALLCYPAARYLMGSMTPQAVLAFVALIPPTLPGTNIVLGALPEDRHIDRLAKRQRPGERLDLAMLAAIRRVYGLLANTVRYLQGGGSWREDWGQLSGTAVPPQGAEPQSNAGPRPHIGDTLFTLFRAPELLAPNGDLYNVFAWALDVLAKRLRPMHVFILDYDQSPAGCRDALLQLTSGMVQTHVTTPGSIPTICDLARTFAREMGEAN

[5] = target: T1, Thymidine kinase 2, mitochondrial; assay: Inhibition of human recombinant mitochondrial thymidine kinase 2 assessed as inhibition of [methyl-3H]dThd phosphorylation after 30 mins by scintillation counting; method in brief: as §2
[6] = target: T1, Thymidine kinase 2, mitochondrial; assay: Inhibition of thymidine kinase 2

Row | Structure (SMILES) | Ki [1] | IC50 [2] | IC50 (Deoxynucleoside kinase) | Ki [3] | IC50 [4] | Ratio IC50 (Homo sapiens) | IC50 (Thymidine kinase) | IC50 [5] | Ki [6] | IC50 [6]
1 | O=c1[nH]c(=O)n([C@H]2C[C@H](n3cc(-c4ccc(Cl)cc4)nn3)[C@@H](CO)O2)cc1/C=C/Br | 0.41 µM | > 500 µM | 0.46 µM | 0.012 µM | 1.7 µM | > 14000 | 4.5 µM | 0.036 µM | – | –
2 | CCCCc1cn([C@H]2C[C@H](n3cc(C)c(=O)[nH]c3=O)O[C@@H]2CO)nn1 | – | 366 µM | 4.1 µM | – | 4.3 µM | – | 95 µM | 0.23 µM | – | –
3 | Cc1cn([C@H]2C[C@H](n3nncc3-c3ccccc3)[C@@H](CO)O2)c(=O)[nH]c1=O | – | ≥ 500 µM | 17 µM | – | 19 µM | – | 445 µM | 1.1 µM | – | –
4 | Cc1cn([C@H]2C[C@H](n3cc(-c4ccc(Cl)cc4)nn3)[C@@H](CO)O2)c(=O)[nH]c1=O | – | 71 µM | 1.8 µM | – | 3.3 µM | – | 27 µM | 0.046 µM | – | –
5 | Cc1cn([C@H]2C[C@H](n3cc(CC4CCCC4)nn3)[C@@H](CO)O2)c(=O)[nH]c1=O | – | 177 µM | 3 µM | – | 3.1 µM | – | 48 µM | 0.15 µM | – | –
6 | Cc1cn([C@H]2C[C@H](n3cc(-c4ccccn4)nn3)[C@@H](CO)O2)c(=O)[nH]c1=O | – | 316 µM | 3.8 µM | – | 3.1 µM | – | 46 µM | 1.3 µM | – | –
7 | Cc1cn([C@H]2C[C@H](n3ccnn3)[C@@H](CO)O2)c(=O)[nH]c1=O | – | ≥ 500 µM | 40 µM | – | 15 µM | – | 212 µM | 4.7 µM | – | –
8 | Cc1cn([C@H]2C[C@H](NC(=S)Nc3ccc(Cl)c(C(F)(F)F)c3)[C@@H](CO)O2)c(=O)[nH]c1=O | – | 316 µM | – | – | – | 2100 | – | 0.15 µM | – | –
9 | Cc1cn([C@H]2C[C@H](n3cc(-c4ccc(Cl)c(Cl)c4)nn3)[C@@H](CO)O2)c(=O)[nH]c1=O | – | 75 µM | 0.99 µM | – | 2.7 µM | – | 30 µM | 0.042 µM | – | –
10 | Cc1cn([C@H]2C[C@H](n3nncc3-c3ccc(Cl)cc3)[C@@H](CO)O2)c(=O)[nH]c1=O | – | 109 µM | 30 µM | – | – | – | 392 µM | 4 µM | – | –
11 | O=c1[nH]c(=O)n([C@H]2C[C@H](n3cc(-c4ccccc4)nn3)[C@@H](CO)O2)cc1/C=C/Br | – | > 500 µM | 2.9 µM | – | 3.7 µM | – | 36 µM | 0.25 µM | – | –
12 | O=c1[nH]c(=O)n([C@@H]2O[C@H](CO)[C@@H](O)C2O)cc1/C=C/Br (single isomer, unassigned) [SORIVUDINE] | – | – | – | – | – | – | – | – | 10.4 µM | –
13 | CNC(=O)c1ccc(C(OCCCCCCCCn2cc(C)c(=O)[nH]c2=O)(c2ccccc2)c2ccccc2)cc1 | – | – | – | – | – | – | – | – | – | 0.4 µM
14 | Cc1cn([C@H]2C[C@H](n3cc(-c4ccccc4)nn3)[C@@H](CO)O2)c(=O)[nH]c1=O | – | 54 µM | 2.2 µM | – | 2.5 µM | – | 28 µM | 0.32 µM | – | –
15 | Cc1cn([C@H]2C[C@H](NC(=S)Nc3ccc(Cl)c(C(F)(F)F)c3)[C@@H](COC(c3ccccc3)(c3ccccc3)c3ccccc3)O2)c(=O)[nH]c1=O | – | > 500 µM | > 500 µM | – | > 500 µM | – | > 500 µM | > 500 µM | – | –
16 | Cc1cn([C@H]2C[C@H](n3cc(Cc4ccccc4)nn3)[C@@H](CO)O2)c(=O)[nH]c1=O | – | 318 µM | 3.9 µM | – | 6.4 µM | – | 158 µM | 0.3 µM | – | –
17 | CCCCCC(=O)N[C@H]1C[C@H](n2cc(C)c(=O)[nH]c2=O)O[C@@H]1CO | – | – | – | – | – | – | – | – | 0.15 µM | –
